Here are results for four compounds from ChEMBL document CHEMBL1124765, “Synthesis and biological properties of novel phosphotriesters: a new approach to the introduction of biologically active nucleotides into cells” (J Med Chem, 1990).

The nature of series [1]: pKa value was determined. Format: physicochemical.
The species named for series [2] is Mus musculus. Nature of the series: Mean time survival (MTS) of the mice at the end of 28 or 49 days. The class given is functional. The essentials: (§1)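 Inocula were TK⁻ HSV-1 at 10⁶ CCID50/0.05 mL or HSV-1 KOS at 10^4.7 PFU/0.05 mL. Test formulations in DMSO were applied topically four times daily for 5 days, starting at infection. Skin lesions, hind-leg paralysis and death were recorded daily for 28 (KOS) or 49 (TK⁻) days, with five mice per group.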

Series [3] has as its system Mus musculus. Nature of the series: Topical treatment of intracutaneous TK- herpes simplex virus type 1 of strain VMW 1837 infection of Nu/nu mice for mean day of appearance of skin lesions and/or paralysis of the hind legs at 0.3% concentration (v/v in DMSO). Format: functional. The essentials:
as §1

The test system of series [4] is Mus musculus. Briefly: Topical treatment of intracutaneous TK- herpes simplex virus type 1 of strain VMW 1837 infection of Nu/nu mice for mean day of appearance of skin lesions and/or paralysis of the hind legs at 1% concentration (v/v in DMSO). Format: functional. In outline:
as §1

Series [5] has as its system Mus musculus. Briefly: Topical treatment of intracutaneous TK- herpes simplex virus type 1 of strain VMW 1837 infection of Nu/nu mice for mean day of appearance of skin lesions and/or paralysis of the hind legs at 3% concentration (v/v in DMSO). Format: functional. In outline: as §1
The species named for series [6] is Oryctolagus cuniculus. Briefly: Evaluated for the minimum cytotoxic concentration (MCC) upon preincubation of rabbit kidney cells. Format: functional. In outline:
(§2)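 Primary rabbit kidney cell cultures were exposed to compounds, some preincubated 24 h at 37 °C in medium with 10% fetal calf serum. The minimum cytotoxic concentration was the level causing a microscopically detectable change in normal cell morphology.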

The species named for series [7] is Oryctolagus cuniculus. Briefly: Evaluated for the minimum cytotoxic concentration (MCC) upon preincubation of rabbit kidney cells in medium containing 10% fetal calf serum at 37 degree Celsius for 24 hr. Format: functional. The note with it: Oryctolagus cuniculus, kidney; read-out: MCC. In outline:
as §2

Series [8] concerns Vesicular stomatitis virus. Briefly: Evaluated for the minimum inhibitory concentration (MIC) in primary rabbit kidney (PRK) by 50% upon pre-incubation in medium containing 10% fetal calf serum at 37 degree Centigrade for 24 hr against Vesicular stomatitis virus. Format: functional. The essentials:
(§3)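 Compounds were preincubated in medium with 10% fetal calf serum for 24 h at 37 °C before addition to the cells. Confluent primary rabbit kidney monolayers were infected with 100 CCID50 of virus and adsorbed for 1 h. Residual virus was removed and cells were incubated with varying compound concentrations. The endpoint was 50% reduction of cytopathogenicity, read when infected controls reached full CPE.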

Series [9] concerns Vesicular stomatitis virus. Briefly: Evaluated for the minimum inhibitory concentration (MIC) in primary rabbit kidney (PRK) by 50% against Vesicular stomatitis virus. Format: functional. In outline:
(§4)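 Confluent primary rabbit kidney cell monolayers were infected with 100 CCID50 of virus. After 1 h adsorption, residual virus was removed and cells were incubated with serial compound concentrations. Cytopathogenicity was scored once it reached completion in untreated infected controls. The endpoint was the concentration reducing virus-induced cytopathogenicity by 50%.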

The test system of series [10] is Vaccinia virus. Briefly: Evaluated for the minimum inhibitory concentration (MIC) in primary rabbit kidney (PRK) by 50% upon pre-incubation in medium containing 10% fetal calf serum at 37 degree Centigrade for 24 hr against Vaccinia virus. Format: functional. The note with it: Orthopoxvirus vaccinia. The essentials:
as §3

The subject of series [11] is Human alphaherpesvirus 1. Nature of the series: Evaluated for the minimum inhibitory concentration (MIC) in primary rabbit kidney (PRK) by 50% upon pre-incubation in medium containing 10% fetal calf serum at 37 degree Centigrade for 24 hr against TK- herpes simplex virus type 1 (TK- HSV-1) with st. The class given is functional. The essentials: as §3
Series [12] relates to Vaccinia virus. Briefly: Evaluated for the minimum inhibitory concentration (MIC) in primary rabbit kidney (PRK) by 50% against Vaccinia virus. The class given is functional. The note with it: Orthopoxvirus vaccinia. In outline: as §4
For series [13], the system named is Human alphaherpesvirus 2. Nature of the series: Evaluated for the minimum inhibitory concentration (MIC) in primary rabbit kidney (PRK) by 50% upon preincubation in medium containing 10% fetal calf serum at 37 degree Celsius for 24 hr against herpes simplex virus type-2 (HSV-2) with strains Ly. The class given is functional. In outline:
as §3

The test system of series [14] is Human alphaherpesvirus 1. Nature of the series: Evaluated for the minimum inhibitory concentration (MIC) in primary rabbit kidney (PRK) by 50% against TK- herpes simplex virus type 1 (TK- HSV-1) with strain B2006. Format: functional. In outline: as §4
In series [15] the test system is Human alphaherpesvirus 1. Briefly: Evaluated for the minimum inhibitory concentration (MIC) in primary rabbit kidney (PRK) by 50% against TK- herpes simplex virus type 1 (TK- HSV-1) with strain VMW 1837. The class given is functional. The essentials:
as §4

For series [16], the system named is Human alphaherpesvirus 1. Briefly: Evaluated for the minimum inhibitory concentration (MIC) in primary rabbit kidney (PRK) by 50% against herpes simplex virus type-1 (HSV-1) with strains KOS. The class given is functional. The essentials:
(§5)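 Confluent primary rabbit kidney cell cultures infected with 100 CCID50 virus; after 1 h adsorption residual virus removed and cells incubated with varying compound concentrations. Cytopathogenicity scored when complete in infected untreated controls; MIC = concentration reducing virus-induced cytopathogenicity by 50%. Compounds tested as such or after preincubation in medium with 10% fetal calf serum, 24 h, 37 °C.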

Series [17] deals with Human alphaherpesvirus 1. Briefly: Evaluated for the minimum inhibitory concentration (MIC) in primary rabbit kidney (PRK) by 50% against herpes simplex virus type-1 (HSV-1) with strains McIntyre. Format: functional. In outline: as §5
For series [18], the system named is Human alphaherpesvirus 1. Briefly: Evaluated for the minimum inhibitory concentration (MIC) in primary rabbit kidney (PRK) by 50% upon preincubation in medium containing 10% fetal calf serum at 37 degree Centigrade for 24 hr against herpes simplex virus type-1 (HSV-1) with strain McI. Format: functional. In outline:
as §3

Series [19] deals with Human alphaherpesvirus 1. Briefly: Evaluated for the minimum inhibitory concentration (MIC) in primary rabbit kidney (PRK) by 50% upon preincubation in medium containing 10% fetal calf serum at 37 degree Celsius for 24 hr against herpes simplex virus type-1 (HSV-1) with strainF. Format: functional. In outline: as §3
Series [20] deals with Human alphaherpesvirus 1. Briefly: Evaluated for the minimum inhibitory concentration (MIC) in primary rabbit kidney (PRK) by 50% upon pre-incubation in medium containing 10% fetal calf serum at 37 degree Centigrade for 24 hr against herpes simplex virus type-1 (HSV-1) with strainKOS. Format: functional. The essentials: as §3
Series [21] deals with Human alphaherpesvirus 2. Briefly: Evaluated for the minimum inhibitory concentration (MIC) in primary rabbit kidney (PRK) by 50% against herpes simplex virus type-2 (HSV-2) with strains 196. Format: functional. In outline: as §5
Series [22] has as its system Human alphaherpesvirus 2. Briefly: Evaluated for the minimum inhibitory concentration (MIC) in primary rabbit kidney (PRK) by 50% against herpes simplex virus type-2 (HSV-2) with strains G. Format: functional. In outline:
as §4

Series [23] has as its system Human alphaherpesvirus 2. Nature of the series: Evaluated for the minimum inhibitory concentration (MIC) in primary rabbit kidney (PRK) by 50% against herpes simplex virus type-2 (HSV-2) with strains Lyons. Format: functional. The essentials: as §5
Series [24] relates to Human alphaherpesvirus 2. Nature of the series: Evaluated for the minimum inhibitory concentration (MIC) in primary rabbit kidney (PRK) by 50% upon preincubation in medium containing 10% fetal calf serum at 37 degree Centigrade for 24 hr against herpes simplex virus type-2 (HSV-2) with strains 19. The class given is functional. The essentials:
as §3

The subject of series [25] is Human alphaherpesvirus 2. Briefly: Evaluated for the minimum inhibitory concentration (MIC) in primary rabbit kidney (PRK) by 50% upon preincubation in medium containing 10% fetal calf serum at 37 degree Celsius for 24 hr against herpes simplex virus type-2 (HSV-2) with strains G. Format: functional. The essentials: as §3
Series [26] deals with Human alphaherpesvirus 1. Nature of the series: Evaluated for the minimum inhibitory concentration (MIC) in primary rabbit kidney (PRK) by 50% against herpes simplex virus type-1 (HSV-1) with strains F. The class given is functional. In outline: as §5
Series [27] relates to Human alphaherpesvirus 1. Nature of the series: Evaluated for the minimum inhibitory concentration (MIC) in primary rabbit kidney (PRK) by 50% upon preincubation in medium containing 10% fetal calf serum at 37 degree Centigrade for 24 hr against TK- herpes simplex virus type 1 (TK- HSV-1) with st. Format: functional. The essentials:
as §3

≈ marks a conversion by molar mass, not a printed value. Where “and” joins values, the source holds several entries; their conditions need not be identical. Equal values may be shown once.

Broadly, the pKa is the negative logarithm of the acid dissociation constant. Consider `CC(=O)O[C@H]1C[C@H](n2cc(C)c(=O)[nH]c2=O)O[C@@H]1COP(=O)(OC[C@H]1O[C@@H](n2cc(C)c(=O)[nH]c2=O)C[C@@H]1OC(C)=O)Oc1cc(Cl)ccc1Cl`, for which, in series [1], the pKa was determined as 7.5.

The compound `CSc1ccc(OP(=O)(OC[C@H]2O[C@@H](n3cc(C)c(=O)[nH]c3=O)C[C@@H]2OC(C)=O)OC[C@H]2O[C@@H](n3cc(C)c(=O)[nH]c3=O)C[C@@H]2OC(C)=O)cc1` yielded a pKa in series [1] of 9.53.

For `CC(=O)O[C@H]1C[C@H](n2cc(C)c(=O)[nH]c2=O)O[C@@H]1COP(=O)(OC[C@H]1O[C@@H](n2cc(C)c(=O)[nH]c2=O)C[C@@H]1OC(C)=O)Oc1ccc(Cl)cc1`, the pKa in series [1] was 9.38.

As to `CS(=O)(=O)c1ccc(OP(=O)(OC[C@H]2O[C@@H](n3cc(/C=C/Br)c(=O)[nH]c3=O)C[C@@H]2O)OC[C@H]2O[C@@H](n3cc(/C=C/Br)c(=O)[nH]c3=O)C[C@@H]2O)cc1`, the MTS in the series listed under Mus musculus [2] was 15 days and 24.2 days and 37.8 days. In addition, the figures for the “Mean day appearance of lesions” value with Mus musculus [3], with Mus musculus [4] and in the series on Mus musculus [5] were 16.7, 10.4 and 9.7, respectively. The MCC in the series filed under Oryctolagus cuniculus [6] and in the series listed under Oryctolagus cuniculus [7] was more than 400 µg/mL in each case. The MIC is more than 400 µg/mL in series [8]; more than 400 µg/mL in series [9]; 70 µg/mL (≈ 79.3 µM) against Vaccinia virus [10]; 300 µg/mL (≈ 340 µM) with Human alphaherpesvirus 1 [11]; more than 400 µg/mL against Vaccinia virus [12]; 200 µg/mL (≈ 227 µM) in the series with Human alphaherpesvirus 2 [13]. Further, the MIC against Human alphaherpesvirus 1 [14] is more than 400 µg/mL; with Human alphaherpesvirus 1 [15] it was more than 400 µg/mL; in the series on Human alphaherpesvirus 1 [16], 2 µg/mL (≈ 2.27 µM); against Human alphaherpesvirus 1 [17], 2 µg/mL (≈ 2.27 µM); with Human alphaherpesvirus 1 [18], 0.7 µg/mL (≈ 0.793 µM); in the series on Human alphaherpesvirus 1 [19] it was 0.2 µg/mL (≈ 0.227 µM). Moreover, the MIC is 0.2 µg/mL (≈ 0.227 µM) in the series with Human alphaherpesvirus 1 [20]; more than 400 µg/mL against Human alphaherpesvirus 2 [21]; more than 200 µg/mL in the series with Human alphaherpesvirus 2 [22]; more than 400 µg/mL against Human alphaherpesvirus 2 [23]; more than 400 µg/mL in the series with Human alphaherpesvirus 2 [24]; 150 µg/mL (≈ 170 µM) against Human alphaherpesvirus 2 [25]. Also, the figures for the MIC in the series on Human alphaherpesvirus 1 [26] and with Human alphaherpesvirus 1 [27] were 2 µg/mL (≈ 2.27 µM) and more than 400 µg/mL, respectively.
